Reference: ChEMBL document CHEMBL5058577, “EUbOPEN Chemogenomics Library 2 (Multiplex)” (2022)

Tested on: HEK-293T
Assay: Multiplex assay against HEK293T
Assay type: toxicity, cell-based
Details: human
How it was run: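 Phenotypes for tubulin, mitochondrial mass and membrane permeability are expressed as per cents of healthy-nucleus cells. Cells were stained live at seeding with Hoechst33342, BioTracker Green Microtubule Cytoskeleton Dye, MitoTracker Red and Annexin V Alexa Fluor 680, then imaged after compound addition on a CQ1 microscope at 37°C and 5% CO2. Machine-learning gating in CellPathfinder separated Hoechst high-intensity objects from normal cells, divided normal cells by nuclear state (healthy, pyknosed, fragmented) and divided pyknosed cells into mitotic or apoptotic.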

[1] = 12 h, 1 µM, compound concentration 1 uM, replicate 1
[2] = 12 h, 1 µM, compound concentration 1 uM, replicate 2
[3] = 12 h, 10 µM, compound concentration 10 uM, replicate 1
[4] = 12 h, 10 µM, compound concentration 10 uM, replicate 2
[5] = 24 h, 1 µM, compound concentration 1 uM, replicate 1
[6] = 24 h, 1 µM, compound concentration 1 uM, replicate 2
[7] = 24 h, 10 µM, compound concentration 10 uM, replicate 1
[8] = 24 h, 10 µM, compound concentration 10 uM, replicate 2
[9] = 48 h, 1 µM, compound concentration 1 uM, replicate 1
[10] = 48 h, 1 µM, compound concentration 1 uM, replicate 2
[11] = 48 h, 10 µM, compound concentration 10 uM, replicate 1
[12] = 48 h, 10 µM, compound concentration 10 uM, replicate 2

C[C@H](N)COC(=O)[C@@H](CCCCN)NC(=O)Cc1c(-c2ccc3ccccc3c2)[nH]c2c1ccc1ccccc12
Population Apoptotic (%) [1]: 22%
Population Fragmented Nuclei (%) [1]: 6%
Population Healthy Nuclei (%) [1]: 82%
Population Hoechst High Intensity Objects (%) [1]: 8%
Population Membrane Permeable-Phenotype (%) [1]: 0%
Population Mitochondria Different-Phenotype (%) [1]: 37%
Population Mitotic Cells (%) [1]: 77%
Population Normal (%) [1]: 91%
Population Pyknosed Nuclei (%) [1]: 10%
Population Tubulin-Different-Phenotype (%) [1]: 27%
Total Cell Count [1]: 458
Population Apoptotic (%) [2]: 51%
Population Fragmented Nuclei (%) [2]: 8%
Population Healthy Nuclei (%) [2]: 74%
Population Mitochondria Different-Phenotype (%) [2]: 65%
Population Mitotic Cells (%) [2]: 48%
Population Pyknosed Nuclei (%) [2]: 16%
Population Tubulin-Different-Phenotype (%) [2]: 30%
Total Cell Count [2]: 291
Population Apoptotic (%) [3]: 41%
Population Fragmented Nuclei (%) [3]: 7%
Population Healthy Nuclei (%) [3]: 78%
Population Hoechst High Intensity Objects (%) [3]: 11%
Population Membrane Permeable-Phenotype (%) [3]: 0%
Population Mitochondria Different-Phenotype (%) [3]: 60%
Population Mitotic Cells (%) [3]: 58%
Population Normal (%) [3]: 88%
Population Pyknosed Nuclei (%) [3]: 14%
Population Tubulin-Different-Phenotype (%) [3]: 54%
Total Cell Count [3]: 435
Population Apoptotic (%) [4]: 61%
Population Fragmented Nuclei (%) [4]: 5%
Population Hoechst High Intensity Objects (%) [4]: 7%
Population Mitochondria Different-Phenotype (%) [4]: 72%
Population Mitotic Cells (%) [4]: 38%
Population Normal (%) [4]: 93%
Population Pyknosed Nuclei (%) [4]: 16%
Population Tubulin-Different-Phenotype (%) [4]: 50%
Total Cell Count [4]: 343
Population Apoptotic (%) [5]: 25%
Population Fragmented Nuclei (%) [5]: 9%
Population Healthy Nuclei (%) [5]: 77%
Population Hoechst High Intensity Objects (%) [5]: 4%
Population Membrane Permeable-Phenotype (%) [5]: 0%
Population Mitochondria Different-Phenotype (%) [5]: 24%
Population Mitotic Cells (%) [5]: 75%
Population Normal (%) [5]: 95%
Population Pyknosed Nuclei (%) [5]: 12%
Population Tubulin-Different-Phenotype (%) [5]: 19%
Total Cell Count [5]: 638
Population Apoptotic (%) [6]: 54%
Population Fragmented Nuclei (%) [6]: 7%
Population Healthy Nuclei (%) [6]: 80%
Population Hoechst High Intensity Objects (%) [6]: 7%
Population Membrane Permeable-Phenotype (%) [6]: 1%
Population Mitochondria Different-Phenotype (%) [6]: 47%
Population Mitotic Cells (%) [6]: 45%
Population Normal (%) [6]: 92%
Population Tubulin-Different-Phenotype (%) [6]: 25%
Total Cell Count [6]: 352
Population Apoptotic (%) [7]: 41%
Population Fragmented Nuclei (%) [7]: 6%
Population Healthy Nuclei (%) [7]: 78%
Population Hoechst High Intensity Objects (%) [7]: 6%
Population Membrane Permeable-Phenotype (%) [7]: 0%
Population Mitochondria Different-Phenotype (%) [7]: 57%
Population Mitotic Cells (%) [7]: 58%
Population Normal (%) [7]: 93%
Population Pyknosed Nuclei (%) [7]: 14%
Population Tubulin-Different-Phenotype (%) [7]: 45%
Total Cell Count [7]: 539
Population Apoptotic (%) [8]: 48%
Population Fragmented Nuclei (%) [8]: 9%
Population Healthy Nuclei (%) [8]: 80%
Population Hoechst High Intensity Objects (%) [8]: 7%
Population Mitochondria Different-Phenotype (%) [8]: 54%
Population Mitotic Cells (%) [8]: 51%
Population Normal (%) [8]: 92%
Population Pyknosed Nuclei (%) [8]: 10%
Population Tubulin-Different-Phenotype (%) [8]: 42%
Total Cell Count [8]: 439
Population Apoptotic (%) [9]: 15%
Population Fragmented Nuclei (%) [9]: 13%
Population Healthy Nuclei (%) [9]: 78%
Population Hoechst High Intensity Objects (%) [9]: 4%
Population Membrane Permeable-Phenotype (%) [9]: 2%
Population Mitochondria Different-Phenotype (%) [9]: 16%
Population Mitotic Cells (%) [9]: 84%
Population Normal (%) [9]: 95%
Population Pyknosed Nuclei (%) [9]: 7%
Population Tubulin-Different-Phenotype (%) [9]: 13%
Total Cell Count [9]: 963
Population Apoptotic (%) [10]: 37%
Population Fragmented Nuclei (%) [10]: 11%
Population Healthy Nuclei (%) [10]: 79%
Population Membrane Permeable-Phenotype (%) [10]: 0%
Population Mitochondria Different-Phenotype (%) [10]: 29%
Population Mitotic Cells (%) [10]: 62%
Population Pyknosed Nuclei (%) [10]: 9%
Population Tubulin-Different-Phenotype (%) [10]: 17%
Total Cell Count [10]: 540
Population Apoptotic (%) [11]: 27%
Population Fragmented Nuclei (%) [11]: 13%
Population Healthy Nuclei (%) [11]: 78%
Population Hoechst High Intensity Objects (%) [11]: 6%
Population Membrane Permeable-Phenotype (%) [11]: 0%
Population Mitochondria Different-Phenotype (%) [11]: 44%
Population Mitotic Cells (%) [11]: 72%
Population Normal (%) [11]: 93%
Population Pyknosed Nuclei (%) [11]: 7%
Population Tubulin-Different-Phenotype (%) [11]: 33%
Total Cell Count [11]: 781
Population Apoptotic (%) [12]: 32%
Population Fragmented Nuclei (%) [12]: 14%
Population Healthy Nuclei (%) [12]: 79%
Population Hoechst High Intensity Objects (%) [12]: 4%
Population Mitochondria Different-Phenotype (%) [12]: 43%
Population Mitotic Cells (%) [12]: 67%
Population Normal (%) [12]: 95%
Population Pyknosed Nuclei (%) [12]: 6%
Population Tubulin-Different-Phenotype (%) [12]: 35%
Total Cell Count [12]: 681
